# Source: PubChem BioAssay (several laboratories)
# Sampled rows, rich in hits. Any-hit rate of the full collection: about 1.7%.
# NS3 helicase inh = blocks Hepatitis C virus NS3 helicase unwinding; NS3 helicase DNA unwinding, Cy5 molecular beacon fluorescence; inhibition, % at 10.9 µM; 290,000 compounds, 0.56% hits;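 active = inhibition above the mean of all tested compounds plus 3 SD, set per campaign, cut at about 35% in these data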;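 note: 0% = DMSO wells and 100% = thioflavine S control wells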
#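 assay system = NS3 helicase fragment of HCV | buffer or medium = MOPS pH 6.5, MgCl2, DTT, Tween20, BSA | timing = 60 min unwinding reaction at 25 °C after ATP addition | signal = Cy5 beacon fluorescence read at start and 1 h | read-out basis = % inhibition of unwinding | control set = low DMSO, high thioflavine S at 110 µM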
# MEX-5 binding = C. elegans MEX-5 TCR-2 RNA binding activity; activity score (negative = inhibition of binding), % at 10 µM; AID 1832; 300,000 compounds, 0.38% hits; MEX-5/FITC-TCR2 RNA binding, fluorescence polarization; hits give low values;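 active = inhibition past about -25% in most replicates, and total fluorescence under double the plate's negative control median, limit read from the data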;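 note: 0% = DMSO and -100% = 5 µM competing unlabeled TCR2 RNA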
# EBNA-1 inh = blocks EBNA-1 binding to DNA; EBNA-1 DNA binding, fluorescence polarization; inhibition, % at 14.8 µM; 300,000 compounds, 0.34% hits; in the data active = inhibition above about 28%
# core dimer inh = HCV core protein dimerization inhibition; 300,000 compounds, 0.33% hits; TR-FRET GST/Flag-core106 dimerization, 1536-well; inhibition, % at 5 µM;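 active = inhibition above the mean of all tested compounds plus 3 SD, set per screening campaign, cut at about 45% in these data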
#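 Assay system: GST-tagged and Flag-tagged HCV core protein residues 1-106 / Times: compound-protein-antibody incubation 4 h at 22.5 °C / Signal: time-resolved FRET, ex 340 nm, em 617 and 671 nm / Evaluation: % inhibition based on acceptor/donor emission ratio / Benchmarks: wells lacking GST-core106 and wells with excess unlabelled core106 / Repeats: singlicate, one well per compound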
# EBV gp42 block = blocks Epstein-Barr virus glycoprotein 42 binding; Q1HVG2; Fluorescence polarization binding assay, mP read-out; inhibition, % (tested at 21.74 µM); 220,000 compounds, 0.42% hits; AID 1085; in the data active = inhibition above about 50%
# Target sequence (Q1HVG2 whole entry, looked up): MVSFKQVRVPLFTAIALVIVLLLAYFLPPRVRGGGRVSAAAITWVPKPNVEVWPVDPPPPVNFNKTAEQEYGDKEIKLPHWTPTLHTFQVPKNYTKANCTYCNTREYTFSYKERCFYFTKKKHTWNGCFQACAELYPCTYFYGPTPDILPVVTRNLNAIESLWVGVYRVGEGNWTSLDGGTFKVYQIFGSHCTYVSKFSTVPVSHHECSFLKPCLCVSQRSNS
# ZTA DNA inh = blocks Epstein-Barr virus ZTA, an EBNA-1 counter-screen. AID 2234. inhibition, % at 11 µM. P03206. ZTA-DNA binding, fluorescence polarization. 320,000 compounds, 0.15% hits; in the data active = inhibition above about 33%
# Target sequence (P03206 whole entry, looked up): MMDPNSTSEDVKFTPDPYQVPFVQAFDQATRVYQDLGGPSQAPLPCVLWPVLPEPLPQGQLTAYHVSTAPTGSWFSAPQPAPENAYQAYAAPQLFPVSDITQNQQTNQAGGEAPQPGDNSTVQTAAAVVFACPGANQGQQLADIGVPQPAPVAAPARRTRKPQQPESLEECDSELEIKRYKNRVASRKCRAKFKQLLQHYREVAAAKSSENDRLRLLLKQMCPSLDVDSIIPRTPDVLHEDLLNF
# NS3 helicase cf = confirmation of Hepatitis C virus NS3 helicase inhibitors; inhibition, % at 10.9 µM; 1,600 compounds, 31% hits; NS3 helicase DNA unwinding, Cy5 molecular beacon fluorescence; shares compounds with NS3 helicase inh;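 active = inhibition above the mean of all tested compounds plus 3 SD, cutoff set per campaign, cut at about 36% in these data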
# DNA FID counter = displaces DNA intercalator in HCV helicase counter-screen | shares compounds with NS3 helicase inh | DNA fluorescent intercalator displacement, fluorescence | inhibition, % at 7.9 µM | 1,600 compounds, 4% hits | AID 1945; in the data active = inhibition above about 37%;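 note: 0% = vehicle and 100% = reference compound; higher means more displacement of ethidium bromide from the DNA hairpin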
# DNA FID DR = DNA intercalator displacement in dose response. AID 2172. 120 tested, under 10 active. fluorescent intercalator displacement from DNA, fluorescence. shares compounds with NS3 helicase inh. IC50, µM; call rule not given here
# The depositor's hits bear a star; i = inactive; nt = no result shown.
SMILES,NS3 helicase inh,MEX-5 binding,EBNA-1 inh,core dimer inh,EBV gp42 block,ZTA DNA inh,NS3 helicase cf,DNA FID counter,others
CC(C)NC(=O)CSc1nc(N)c(NC(=O)c2ccccc2F)c(=O)[nH]1,65.2*,-2.4,1.2,-9.5,-6.4,4.5,-2.7,-1.8,
CC[C@@H](C)[C@H](NC(=O)Cc1c(C)c2cc3c(C)c(C)oc3c(C)c2oc1=O)C(=O)O,49.3*,-0.1,6.4,4.8,nt,6.1,74.7*,9.2,
CN(CC(=O)N1CCN(Cc2ccccc2)CC1)C(=O)Cc1cccc2ccccc12,nt,nt,nt,nt,nt,-2.4,nt,nt,
Cc1ccc(-c2csc3ncnc(NS(=O)(=O)c4ccc(Cl)cc4)c23)cc1,50.2*,0.9,0.0,13.4,10.8,-5.4,44.1*,-25.1,
O=C(CN1CCN(CC(=O)Nc2ccc(F)cc2)CC1)NCC1(N2CCOCC2)CCCCC1,nt,nt,nt,nt,nt,-17.1,nt,nt,
C[C@@H](CSc1ccccc1)CN1CC[C@H](O)CCC1=O,44.2*,-3.3,-7.4,-5.7,nt,-7.9,-4.4,12.0,
O=c1[nH]c(/C=C/c2ccc(Br)cc2)nc2ccccc12,-1.4,2.2,5.0,10.7,nt,4.0,nt,nt,
O=C(/C=C/c1ccc(-c2ccccc2)o1)c1ccccc1,46.9*,-0.9,10.8,25.4,-1.1,2.4,-18.7,0.9,
CCOc1ccc(-c2cccc(NC(=O)c3cccs3)c2)nn1,nt,-1.8,2.5,1.4,nt,10.3,nt,nt,
C/C(=N/NC(=O)c1ccc(Br)o1)c1cccc(NC(=O)c2ccc(F)cc2)c1,-4.0,0.7,5.3,4.4,nt,8.3,nt,nt,
O=S(=O)(c1cccs1)N1CN(Cc2ccc(F)cc2)c2nc3ccccc3nc21,50.5*,nt,-8.0,14.3,-3.5,4.0,-19.9,-1.6,
Cc1cc(=O)oc2cc(OCC(=O)NC(Cc3c[nH]c4ccc(O)cc34)C(=O)O)c(Cl)cc12 (stereo unspecified),40.3*,-5.5,6.5,-3.4,nt,0.4,-0.4,-23.9,
CCOc1cc(/C=N/NC(=O)CCc2n[nH]c(=O)[nH]c2=O)ccc1O,-0.7,-1.3,-3.3,-9.9,-6.5,-19.6,nt,nt,
Cc1c(N=Cc2cccs2)c(=O)n(-c2ccccc2)n1C,0.5,0.9,-5.9,0.2,-13.4,3.0,nt,nt,
COC(=O)c1ccc(Cn2cnc3c(cnn3-c3ccc(F)cc3)c2=O)o1,5.0,-2.0,-0.3,4.7,-0.7,-2.8,nt,nt,
CCC(=O)Nc1ccc2nc3c(=O)[nH]c(=S)[nH]c3nc2c1,39.1*,-46.4*,9.6,-13.5,nt,3.5,-21.2,5.5,
COc1ccc(C(=O)[C@H]2[C@H]3C(=O)N(c4ccc(C)cc4)C(=O)[C@H]3C3C=CC=NN32)cc1 (stereo partly specified),59.9*,2.0,5.4,37.0,-19.7,6.4,-16.5,-18.6,
O=C(O)C1Nc2c(O)cc(Cl)c([N+](=O)[O-])c2C2C=CCC12 (stereo unspecified),70.0*,-60.4*,57.8*,-3.5,87.5*,90.5*,78.7*,21.6,
Cc1cccc(OCC(=O)Nc2nnc(S(=O)(=O)N3CCCCCC3)s2)c1,-11.3,0.4,12.9,15.2,nt,16.9,nt,nt,
CC1=Nc2ccccc2/C1=C/c1c(N)n2c(S(=O)(=O)CC(C)C)nsc2nc1=O,36.1*,-2.9,nt,nt,4.0,nt,54.3*,-14.8,
COc1ccccc1CNC(=O)CNC(=O)c1sc2ccccc2c1Cl,-8.0,2.3,4.5,-14.7,nt,-21.0,nt,nt,
CSc1sc(-c2ccnc(SCC(=O)C(C)(C)C)n2)c2c1C(=O)CC(C)(C)C2,56.4*,-4.9,1.3,8.3,-31.9,12.5,-8.7,-20.9,
COc1ccccc1NC(=O)c1cc2cc(Br)ccc2cc1O,12.9,0.1,-2.1,23.3,-6.1,8.0,87.3*,29.6,DNA FID DR=i
Cc1cc(-c2csc(NC(=O)c3ccc(C#N)cc3)n2)c(C)n1Cc1ccco1,58.5*,0.1,-4.4,48.6*,-4.4,-9.3,0.5,11.8,
CCCSc1ccc([C@@H]2[C@@H]3C(=O)N(C)C(=O)[C@@H]3[C@]3(C(=O)OC)CCCN23)cc1OC,nt,nt,10.7,6.8,nt,-6.8,nt,nt,
SMILES,NS3 helicase inh,MEX-5 binding,EBNA-1 inh,core dimer inh,EBV gp42 block,ZTA DNA inh,NS3 helicase cf,DNA FID counter,others
ClCc1csc(N/N=C/c2cccs2)n1,43.2*,2.0,-3.0,18.5,-2.8,-2.1,3.8,16.2,
Cc1ccccc1C(=O)NCC(=O)OCCOc1ccc(C(C)C)c(C)c1,nt,-0.3,0.6,3.3,nt,1.4,nt,nt,
O=C(CSc1nc2c([nH]c3ccccc32)c(=O)n1-c1ccccc1)N1CCOCC1,-2.5,4.6,18.1,-19.5,-8.1,-10.2,nt,nt,
CCCCc1cc(=O)oc2cc(OCC(=O)N[C@@H](Cc3ccccc3)C(=O)O)ccc12,50.0*,-2.7,-13.0,-2.3,nt,-1.6,24.1,-26.4,
Cc1cccc(N2C(=O)C(O)=C(C(=O)c3cccs3)C2c2cccc(Oc3ccccc3)c2)n1 (stereo unspecified),79.8*,1.2,13.7,31.8,0.3,3.2,113.8*,17.8,DNA FID DR=>79.4
Cc1c(N)c(C(C)(C)C)cc(C(C)(C)C)c1[N+](=O)[O-],-5.3,1.3,13.0,-6.5,14.9,-9.0,nt,nt,
COc1ccc(CNC(=O)C2CCN(C(=O)N(C)C)CC2)c(OC)c1,6.0,-4.6,-5.5,-0.3,-10.8,5.7,nt,nt,
S=c1nc(Cc2ccccc2)[nH]c2ccccc12,-4.1,0.9,-10.1,37.8,nt,-1.1,nt,nt,
CC(=O)N1CCc2cc(S(=O)(=O)CCC(=O)N3CCN(c4cc(C)ccc4C)CC3)ccc21,-9.2,2.4,-13.3,7.5,nt,3.2,nt,nt,
CCOC(=O)NC1(NC2CCCCC2)Oc2ccccc2O1,37.8*,-3.2,-6.7,-5.5,-11.5,-25.9,-13.6,-4.3,
O=C(O)COc1ccccc1C(Nc1ccccn1)c1cc(Cl)c2cccnc2c1O (stereo unspecified),20.3,-8.4,7.6,9.7,-6.7,1.8,nt,nt,
COc1ccccc1NS(=O)(=O)c1ccc(C)c(NS(=O)(=O)c2cc(C(=O)O)cc(C)c2C)c1,25.1,3.1,6.4,2.2,nt,-1.7,nt,nt,
CCCNC(=O)COC(=O)c1ccc(S(=O)(=O)N2CCCC2)cc1,50.0*,0.2,1.2,-2.9,-27.8,15.4,-10.0,-3.7,
Oc1c(Cl)cc(CN2CCCCC2)c2cccnc12,36.6*,-1.5,1.5,-8.8,nt,-6.5,-8.0,6.7,
O=C(CSc1nc2[nH]ncc2c(=O)[nH]1)Nc1ccccc1F,nt,-1.0,1.4,-3.5,nt,3.8,nt,nt,
